Laboratory results reported in ChEMBL document CHEMBL5303300, “EUbOPEN Chemogenomics Library - Multiplex” (2023).
Where “and” joins values, the source holds several entries; their conditions need not be identical. Equal entries are not always repeated.

Key:
HEK-293T = experiment: Multiplex assay against HEK293T; format: toxicity, cell-based; details: human, number of replicates 2
Summary of the method: (§1)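 With compound added, live cells were imaged on a CQ1 microscope at 37°C and 5% CO2; staining with Hoechst33342, BioTracker Green Microtubule Cytoskeleton Dye, MitoTracker Red and Annexin V Alexa Fluor 680 had been done at seeding. The CellPathfinder machine-learning gating scheme split cells into Hoechst high-intensity objects or normal cells, normal cells into healthy, pyknosed or fragmented nuclei, and pyknosed cells into mitotic or apoptotic. The tubulin, mitochondrial-mass and membrane-permeability phenotypes are per cents of healthy-nucleus cells.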

U2OS = experiment: Multiplex assay against U2OS; format: toxicity, cell-based; details: human, number of replicates 2; summary of the method: as §1
[1] = 12 h, 1 µM, compound concentration 1 uM
[2] = 12 h, 10 µM, compound concentration 10 uM
[3] = 24 h, 1 µM, compound concentration 1 uM
[4] = 24 h, 10 µM, compound concentration 10 uM
[5] = 48 h, 1 µM, compound concentration 1 uM
[6] = 48 h, 10 µM, compound concentration 10 uM

CN(C)C/C=C/C(=O)Nc1ccc(C(=O)N2CCCC(Nc3ncc(Cl)c(-c4c[nH]c5ccccc45)n3)C2)cc1 (configuration not stated)
Population Apoptotic (%) (HEK-293T; [1]): 55% and 71%
Population Fragmented Nuclei (%) (HEK-293T; [1]): 6% and 2%
Population Healthy Nuclei (%) (HEK-293T; [1]): 72% and 69%
Population Hoechst High Intensity Objects (%) (HEK-293T; [1]): 14% and 16%
Population Membrane Permeable-Phenotype (%) (HEK-293T; [1]): 3% and 1%
Population Mitochondria Different-Phenotype (%) (HEK-293T; [1]): 63% and 58%
Population Mitotic Cells (%) (HEK-293T; [1]): 44% and 28%
Population Normal (%) (HEK-293T; [1]): 85% and 83%
Population Pyknosed Nuclei (%) (HEK-293T; [1]): 20% and 28%
Population Tubulin-Different-Phenotype (%) (HEK-293T; [1]): 83% and 79%
Total Cell Count (HEK-293T; [1]): 354 and 300
Population Apoptotic (%) (HEK-293T; [2]): 69% and 84%
Population Fragmented Nuclei (%) (HEK-293T; [2]): 5% and 11%
Population Healthy Nuclei (%) (HEK-293T; [2]): 67% and 68%
Population Hoechst High Intensity Objects (%) (HEK-293T; [2]): 29% and 21%
Population Membrane Permeable-Phenotype (%) (HEK-293T; [2]): 5% and 2%
Population Mitochondria Different-Phenotype (%) (HEK-293T; [2]): 63% and 70%
Population Mitotic Cells (%) (HEK-293T; [2]): 30% and 15%
Population Normal (%) (HEK-293T; [2]): 70% and 78%
Population Pyknosed Nuclei (%) (HEK-293T; [2]): 26% and 20%
Population Tubulin-Different-Phenotype (%) (HEK-293T; [2]): 88% and 85%
Total Cell Count (HEK-293T; [2]): 280 and 375
Population Apoptotic (%) (HEK-293T; [3]): 73% and 75%
Population Fragmented Nuclei (%) (HEK-293T; [3]): 6% and 5%
Population Healthy Nuclei (%) (HEK-293T; [3]): 75% and 74%
Population Hoechst High Intensity Objects (%) (HEK-293T; [3]): 17% and 19%
Population Membrane Permeable-Phenotype (%) (HEK-293T; [3]): 2% and 0%
Population Mitochondria Different-Phenotype (%) (HEK-293T; [3]): 68% and 60%
Population Mitotic Cells (%) (HEK-293T; [3]): 26% and 25%
Population Normal (%) (HEK-293T; [3]): 82% and 80%
Population Pyknosed Nuclei (%) (HEK-293T; [3]): 17% and 20%
Population Tubulin-Different-Phenotype (%) (HEK-293T; [3]): 80% and 68%
Total Cell Count (HEK-293T; [3]): 318 and 268
Population Apoptotic (%) (HEK-293T; [4]): 89% and 91%
Population Fragmented Nuclei (%) (HEK-293T; [4]): 7% and 10%
Population Healthy Nuclei (%) (HEK-293T; [4]): 75% and 71%
Population Hoechst High Intensity Objects (%) (HEK-293T; [4]): 28% and 25%
Population Membrane Permeable-Phenotype (%) (HEK-293T; [4]): 5% and 2%
Population Mitochondria Different-Phenotype (%) (HEK-293T; [4]): 78% and 79%
Population Mitotic Cells (%) (HEK-293T; [4]): 10% and 8%
Population Normal (%) (HEK-293T; [4]): 71% and 74%
Population Pyknosed Nuclei (%) (HEK-293T; [4]): 17%
Population Tubulin-Different-Phenotype (%) (HEK-293T; [4]): 88% and 86%
Total Cell Count (HEK-293T; [4]): 313 and 357
Population Apoptotic (%) (HEK-293T; [5]): 85% and 78%
Population Fragmented Nuclei (%) (HEK-293T; [5]): 9% and 4%
Population Healthy Nuclei (%) (HEK-293T; [5]): 75% and 77%
Population Hoechst High Intensity Objects (%) (HEK-293T; [5]): 22% and 15%
Population Membrane Permeable-Phenotype (%) (HEK-293T; [5]): 0% and 1%
Population Mitochondria Different-Phenotype (%) (HEK-293T; [5]): 76% and 69%
Population Mitotic Cells (%) (HEK-293T; [5]): 14% and 21%
Population Normal (%) (HEK-293T; [5]): 77% and 84%
Population Pyknosed Nuclei (%) (HEK-293T; [5]): 15% and 17%
Population Tubulin-Different-Phenotype (%) (HEK-293T; [5]): 81% and 77%
Total Cell Count (HEK-293T; [5]): 284 and 272
Population Apoptotic (%) (HEK-293T; [6]): 75% and 83%
Population Fragmented Nuclei (%) (HEK-293T; [6]): 8% and 17%
Population Healthy Nuclei (%) (HEK-293T; [6]): 54%
Population Hoechst High Intensity Objects (%) (HEK-293T; [6]): 24% and 26%
Population Membrane Permeable-Phenotype (%) (HEK-293T; [6]): 1% and 5%
Population Mitochondria Different-Phenotype (%) (HEK-293T; [6]): 75% and 70%
Population Mitotic Cells (%) (HEK-293T; [6]): 25% and 16%
Population Normal (%) (HEK-293T; [6]): 75% and 73%
Population Pyknosed Nuclei (%) (HEK-293T; [6]): 36% and 28%
Population Tubulin-Different-Phenotype (%) (HEK-293T; [6]): 83% and 82%
Total Cell Count (HEK-293T; [6]): 362 and 446
Population Apoptotic (%) (U2OS; [1]): 28% and 47%
Population Healthy Nuclei (%) (U2OS; [1]): 61% and 77%
Population Hoechst High Intensity Objects (%) (U2OS; [1]): 0%
Population Membrane Permeable-Phenotype (%) (U2OS; [1]): 7% and 3%
Population Mitochondria Different-Phenotype (%) (U2OS; [1]): 3%
Population Mitotic Cells (%) (U2OS; [1]): 71% and 52%
Population Normal (%) (U2OS; [1]): 100%
Population Pyknosed Nuclei (%) (U2OS; [1]): 16% and 15%
Population Tubulin-Different-Phenotype (%) (U2OS; [1]): 88% and 93%
Population Apoptotic (%) (U2OS; [2]): 66% and 86%
Population Fragmented Nuclei (%) (U2OS; [2]): 20% and 10%
Population Healthy Nuclei (%) (U2OS; [2]): 44% and 40%
Population Hoechst High Intensity Objects (%) (U2OS; [2]): 0%
Population Membrane Permeable-Phenotype (%) (U2OS; [2]): 0% and 22%
Population Mitotic Cells (%) (U2OS; [2]): 33% and 13%
Population Normal (%) (U2OS; [2]): 100% and 99%
Population Pyknosed Nuclei (%) (U2OS; [2]): 36% and 48%
Population Tubulin-Different-Phenotype (%) (U2OS; [2]): 81% and 57%
Population Apoptotic (%) (U2OS; [3]): 70% and 76%
Population Fragmented Nuclei (%) (U2OS; [3]): 19% and 8%
Population Healthy Nuclei (%) (U2OS; [3]): 52% and 67%
Population Hoechst High Intensity Objects (%) (U2OS; [3]): 0%
Population Membrane Permeable-Phenotype (%) (U2OS; [3]): 10% and 3%
Population Mitochondria Different-Phenotype (%) (U2OS; [3]): 0% and 1%
Population Mitotic Cells (%) (U2OS; [3]): 30% and 23%
Population Normal (%) (U2OS; [3]): 100%
